Results from ChEMBL document CHEMBL4304771, “Design, synthesis and biological activity of N-(2-phenoxy)ethyl imidazo[1,2-a]pyridine-3-carboxamides as new antitubercular agents” (Eur J Med Chem, 2019).
≈ marks a conversion by molar mass, not a printed value.

Tests used:
[1] = system: Mycobacterium tuberculosis; assay: Antitubercular activity against Mycobacterium tuberculosis H37Rv ATCC 27294 assessed as parasite growth inhibition measured after 7 days incubation by microplate alamar blue assay; type: functional; settings: H37Rv ATCC 27294, 168 h
Method in brief: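 Strains grown to late log phase in 7H9 with 0.2% glycerol, 0.05% Tween 80 and 10% ADC. Cells washed, resuspended in PBS, filtered (8 µm) and frozen at -80 °C. Two-fold compound dilutions, 2 × 10⁵ CFU per well, 37 °C for 7 days. Tween 80 and Alamar blue then added for 16-24 h; fluorescence read at ex 530/em 590 nm. MIC = lowest concentration giving ≥90% fluorescence reduction versus mean of bacterium-only controls.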

[2] = Half-life in human hepatocytes; type: ADME, cell-based, Hepatocyte
[3] = Mean residence time in ICR mouse at 50 mg/kg, po administered as single dose measured for 24 hrs by HPLC analysis; type: ADME, organism-based; settings: in vivo
Method in brief: (§1)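 Female SPF ICR mice (18–22 g), fasted overnight, 3 per group, got a single oral 50 mg/kg dose as a suspension in 0.5% CMC. Jugular blood was drawn at 0.25, 0.5, 1, 2, 4, 6, 8 and 24 h, and serum was stored at −20 °C. Proteins were precipitated with acetonitrile, and extracts were dried, redissolved in acetonitrile and run by HPLC. Parameters came directly from the concentration–time data.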

[4] = Half-life in ICR mouse at 50 mg/kg, po administered as single dose measured for 24 hrs by HPLC analysis; type: ADME, organism-based; settings: in vivo; method in brief: as §1
[5] = AUC (0 to infinity) in ICR mouse at 50 mg/kg, po administered as single dose measured for 24 hrs by HPLC analysis; type: ADME, organism-based; design: dose 50 mg/kg, route oral, time infinity; settings: in vivo; method in brief: as §1
[6] = Tmax in ICR mouse at 50 mg/kg, po administered as single dose measured for 24 hrs by HPLC analysis; type: ADME, organism-based; settings: in vivo; method in brief: as §1
[7] = Acute toxicity in ICR mouse assessed as animal survival at 500 mg/kg, po administered as single dose measured for 7 days; type: organism-based; settings: in vivo
Method in brief: (§2)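 Female ICR mice, 18-22 g, five per group, randomly assigned, fasted overnight. Single oral dose of 500 mg/kg suspended in 5% CMC; controls got 5% CMC alone (0.5 mL). Watched continuously for 4 h, then hourly to 24 h, then every 8 h for 7 days for deaths or changes. Read-out was survivors/total.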

[8] = Cmax in ICR mouse at 50 mg/kg, po administered as single dose measured for 24 hrs by HPLC analysis; type: ADME, organism-based; design: dose 50 mg/kg, route oral; settings: in vivo; method in brief: as §1
[9] = Acute toxicity in ICR mouse assessed as decrease in animal survival at 500 mg/kg, po administered as single dose measured for 7 days; type: organism-based; settings: in vivo, 168 h; method in brief: as §2

Row | SMILES | MIC [1] | other results
1 | Cc1ccn2c(C(=O)NCCOc3ccc(Br)cc3)c(C)nc2c1 | 0.463 µg/mL (≈ 1.19 µM) | 
2 | Cc1ccc2nc(C)c(C(=O)NCCOc3ccc(Br)cc3)n2c1 | 0.031 to 0.125 µg/mL (≈ 0.0798 to 0.322 µM) | half-life [2]: 6.5 min
3 | CCc1nc2ccc(Br)cn2c1C(=O)NCCOc1ccc(N2CCC(C(F)(F)F)CC2)cc1 | 0.0625 µg/mL (≈ 0.116 µM) | MRT [3]: 113 min; half-life [4]: 283 min; AUC(0-inf) [5]: 7120 ng·h/mL; Tmax [6]: 45 min; survival at 168 h [7]: 100%; Cmax [8]: 5080 ng/mL
4 | CCc1nc2ccc(F)cn2c1C(=O)NCCOc1ccc(Br)cc1 | 0.202 µg/mL (≈ 0.497 µM) | 
5 | Cc1ccc2nc(C3CC3)c(C(=O)NCCOc3ccc(Br)cc3)n2c1 | 0.052 µg/mL (≈ 0.126 µM) | 
6 | CCc1nc2ccc(Cl)cn2c1C(=O)NCCOc1ccc(Br)cc1 | 0.023 µg/mL (≈ 0.0544 µM) | half-life [2]: 35.2 min
7 | COc1ccc(OCCNC(=O)c2c(C3CC3)nc3ccc(C)cn23)cc1 | 0.027 µg/mL (≈ 0.0739 µM) | half-life [2]: 7.8 min
8 | CCc1nc2ccc(Cl)cn2c1C(=O)NCCOc1ccc(OC)cc1 | 0.056 µg/mL (≈ 0.15 µM) | 
9 | O=C(NCCOc1ccc(Br)cc1)c1c(C2CC2)nc2ccc(Cl)cn12 | 0.098 µg/mL (≈ 0.225 µM) | 
10 | CCc1nc2ccc(Cl)cn2c1C(=O)NCCOc1ccc(Cl)cc1 | 0.029 µg/mL (≈ 0.0767 µM) | half-life [2]: 12.9 min
11 | CCc1nc2ccc(C)cn2c1C(=O)NCCOc1ccc(N2CCN(C)CC2)cc1 | 4 µg/mL (≈ 9.49 µM) | 
12 | CCCc1nc2ccc(Cl)cn2c1C(=O)NCCOc1ccc(Br)cc1 | 0.054 µg/mL (≈ 0.124 µM) | 
13 | CCc1nc2ccc(Cl)cn2c1C(=O)NCCOc1ccncc1 | > 32 µg/mL | 
14 | COc1ccc2nc(C)c(C(=O)NCCOc3ccc(N4CCC(C(F)(F)F)CC4)cc3)n2c1 | 0.0625 µg/mL (≈ 0.131 µM) | MRT [3]: 64.2 min; half-life [4]: 55 min; AUC(0-inf) [5]: 754 ng·h/mL; Tmax [6]: 19.8 min; survival at 168 h [7]: 100%; Cmax [8]: 638 ng/mL
15 | CCCc1nc2ccc(F)cn2c1C(=O)NCCOc1ccc(Br)cc1 | 2.68 µg/mL (≈ 6.38 µM) | 
16 | Cc1nc2c(Cl)cccn2c1C(=O)NCCOc1ccc(Br)cc1 | 0.505 µg/mL (≈ 1.24 µM) | 
17 | CCc1nc2c(Cl)cccn2c1C(=O)NCCOc1ccc(Br)cc1 | 17.5 µg/mL (≈ 41.4 µM) | 
18 | O=C(NCCOc1ccc(Cl)cc1)c1c(C2CC2)nc2cc(Cl)ccn12 | 32 µg/mL (≈ 82 µM) | 
19 | CCc1nc2ccc(Br)cn2c1C(=O)NCCOc1ccc(N2CC3CCCCC3C2)cc1 (configuration not stated) | 0.0625 µg/mL (≈ 0.122 µM) | Activity [9]: Toxic
20 | O=C(NCCOc1ccc(Br)cc1)c1c(C2CC2)nc2ccc(F)cn12 | 0.928 µg/mL (≈ 2.22 µM) | 
21 | Cc1nc2ccc(F)cn2c1C(=O)NCCOc1ccc(Cl)cc1 | 3.84 µg/mL (≈ 11 µM) | 
22 | O=C(NCCOc1ccc(Br)cc1)c1c(C2CC2)nc2cc(Cl)ccn12 | 32 µg/mL (≈ 73.6 µM) | 
23 | CCCc1nc2ccc(C)cn2c1C(=O)NCCOc1ccc(Br)cc1 | 0.415 µg/mL (≈ 0.997 µM) | 
24 | CCc1nc2ccc(Br)cn2c1C(=O)NCCOc1ccc(N2CCN(C)CC2)cc1 | 1 µg/mL (≈ 2.06 µM) | 
25 | Cc1nc2c(C)cccn2c1C(=O)NCCOc1ccc(Br)cc1 | 13.9 µg/mL (≈ 35.9 µM) | 
26 | CCc1nc2cc(Cl)ccn2c1C(=O)NCCOc1ccc(Cl)cc1 | 5.86 µg/mL (≈ 15.5 µM) | 

Row | SMILES | MIC [1] | other results
27 | CCc1nc2ccc(Br)cn2c1C(=O)NCCOc1ccc(N2CCCCC2)cc1 | 0.0625 µg/mL (≈ 0.133 µM) | MRT [3]: 169 min; half-life [4]: 251 min; AUC(0-inf) [5]: 818 ng·h/mL; Tmax [6]: 15 min; survival at 168 h [7]: 100%; Cmax [8]: 983 ng/mL
28 | Cc1nc2ccc(F)cn2c1C(=O)NCCOc1ccc(Br)cc1 | 1.21 µg/mL (≈ 3.08 µM) | 
29 | CCc1nc2ccc(C)cn2c1C(=O)NCCOc1ccc(OC)cc1 | 0.023 µg/mL (≈ 0.0651 µM) | half-life [2]: 19.5 min
30 | Cc1ccn2c(C(=O)NCCOc3ccc(Br)cc3)c(C3CC3)nc2c1 | 5 µg/mL (≈ 12.1 µM) | 
31 | Cc1ccc2nc(C)c(C(=O)NCCOc3ccncc3)n2c1 | > 32 µg/mL | 
32 | CCc1nc2cc(Cl)ccn2c1C(=O)NCCOc1ccc(Br)cc1 | 6.35 µg/mL (≈ 15 µM) | 
33 | CCCc1nc2ccc(C)cn2c1C(=O)NCCOc1ccc(Cl)cc1 | 0.631 µg/mL (≈ 1.7 µM) | 
34 | COc1ccc2nc(C)c(C(=O)NCCOc3ccc(N4CCN(C)CC4)cc3)n2c1 | 0.5 µg/mL (≈ 1.18 µM) | 
35 | CCc1nc2ccc(Cl)cn2c1C(=O)NCCOc1ccc(N(C)C)cc1 | 0.0625 µg/mL (≈ 0.162 µM) | MRT [3]: 98.4 min; half-life [4]: 162 min; AUC(0-inf) [5]: 3340 ng·h/mL; Tmax [6]: 15 min; survival at 168 h [7]: 100%; Cmax [8]: 2120 ng/mL
36 | CCc1nc2ccc(Cl)cn2c1C(=O)NCCOc1ccc(N2CCN(c3ccc(F)cc3)CC2)cc1 | 0.0625 µg/mL (≈ 0.12 µM) | MRT [3]: 214 min; half-life [4]: 265 min; AUC(0-inf) [5]: 11100 ng·h/mL; Tmax [6]: 80 min; survival at 168 h [7]: 100%; Cmax [8]: 3330 ng/mL
37 | COc1ccc2nc(C)c(C(=O)NCCOc3ccc(N4CC5CCCCC5C4)cc3)n2c1 (configuration not stated) | 0.0625 µg/mL (≈ 0.139 µM) | Activity [9]: Toxic
38 | Cc1nc2cc(Cl)ccn2c1C(=O)NCCOc1ccc(Br)cc1 | 2.68 µg/mL (≈ 6.56 µM) | 
39 | Cc1nc2cccc(Cl)n2c1C(=O)NCCOc1ccc(Br)cc1 | 2.52 µg/mL (≈ 6.18 µM) | 
40 | CCc1nc2ccc(Br)cn2c1C(=O)NCCOc1ccc(Br)cc1 | 0.025 µg/mL (≈ 0.0535 µM) | half-life [2]: 15.8 min
41 | CCc1nc2ccc(C)cn2c1C(=O)NCCOc1ccc(N2CC3CCCCC3C2)cc1 (configuration not stated) | 0.0625 µg/mL (≈ 0.14 µM) | survival at 168 h [7]: 0%
42 | CCc1nc2ccc(C)cn2c1C(=O)NCCOc1ccc(Br)cc1 | 0.275 µg/mL (≈ 0.684 µM) | 
43 | CCCc1nc2ccc(F)cn2c1C(=O)NCCOc1ccc(Cl)cc1 | 1.14 µg/mL (≈ 3.04 µM) | 
44 | Cc1nc2ccc([N+](=O)[O-])cn2c1C(=O)NCCOc1ccc(Br)cc1 | 1.28 µg/mL (≈ 3.05 µM) | 
45 | COc1ccc2nc(C)c(C(=O)NCCOc3ccc(Br)cc3)n2c1 | 0.028 µg/mL (≈ 0.0693 µM) | half-life [2]: 54.2 min
46 | Cc1nc2ccc(Br)cn2c1C(=O)NCCOc1ccc(Br)cc1 | 0.358 µg/mL (≈ 0.79 µM) | 
47 | Cc1nc2ccc(Cl)cn2c1C(=O)NCCOc1ccc(Br)cc1 | 0.488 µg/mL (≈ 1.19 µM) | 
48 | CCCc1nc2ccc(Cl)cn2c1C(=O)NCCOc1ccc(Cl)cc1 | 0.631 µg/mL (≈ 1.61 µM) | 
49 | NNC(=O)c1ccncc1 [ISONIAZID] | 0.049 µg/mL (≈ 0.357 µM) | 
50 | O=c1nc(N2CCN(CC3CCCCC3)CC2)sc2c([N+](=O)[O-])cc(C(F)(F)F)cc12 [MACOZINONE] | 0.0625 µg/mL (≈ 0.137 µM) | 
51 | CO[C@H]1/C=C/O[C@@]2(C)Oc3c(C)c(O)c4c(O)c(c(/C=N/N5CCN(C)CC5)c(O)c4c3C2=O)NC(=O)/C(C)=C\C=C\[C@H](C)[C@H](O)[C@@H](C)[C@@H](O)[C@@H](C)[C@H](OC(C)=O)[C@@H]1C [RIFAMPIN] | 0.05 µg/mL (≈ 0.0608 µM) | 
52 | CCc1nc2ccc(Cl)cn2c1C(=O)NCc1ccc(N2CCC(c3ccc(OC(F)(F)F)cc3)CC2)cc1 [TELACEBEC] | 0.0625 µg/mL (≈ 0.112 µM) | 
